Laboratory results from ChEMBL document CHEMBL4028913, “Discovery of Novel Potent VEGFR-2 Inhibitors Exerting Significant Antiproliferative Activity against Cancer Cell Lines” (J Med Chem, 2018).
Active and inactive are the calls of the source. No cut-off for these calls is given here.

Legend:
[1] = tested on: MDA-MB-435; test: Growth inhibition of human MDA-MB-435 cells after 72 hrs by CellTiter-Glo assay; type: functional, cell-based; conditions: MDA-MB-435, 72 h
Procedure, shortened: (§1)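 Cells in exponential phase seeded at 2000–4000 cells/well, then exposed 72 h at 37 °C, 5% CO2 with 0.1% final DMSO. Single-point screen at 10 μM final. […] Read-out was CellTiter-Glo luminescence.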

[2] = target: Ephrin type-A receptor 5 (Homo sapiens) (UniProt P54756); test: Inhibition of human EPHA5 at 0.5 uM relative to control
[3] = tested on: CCRF-CEM; test: Cytotoxicity against human CCRF-CEM cells after 48 hrs by SRB assay; type: functional
Procedure, shortened: (§2)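 NCI-60 panel; cells grown in RPMI 1640 with 5% FBS and 2 mM L-glutamine, plated at 5000–40 000 cells/well by doubling time, preincubated 24 h (37 °C, 5% CO2). Drug added at five concentrations, 1-log steps from 10−4 to 10−8 M, for 48 h. Fixed with TCA, stained with 0.4% SRB, absorbance read at 515 nm. Percent growth computed against time-zero and untreated controls; GI50, TGI and LC50 derived.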

[4] = tested on: SR; test: Cytotoxicity against human SR cells after 48 hrs by SRB assay; type: functional; procedure, shortened: as §2
[5] = tested on: UACC-62; test: Cytotoxicity against human UACC62 cells after 48 hrs by SRB assay; type: functional; conditions: UACC-62, 48 h
Procedure, shortened: (§3)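 NCI-60 panel, five doses at 1-log steps from 10−4 to 10−8 M. Cells grown in RPMI 1640 with 5% FBS and 2 mM L-glutamine, seeded at 5000–40 000 cells/well and preincubated 24 h. Tz plates were TCA-fixed at drug addition. Drug exposure 48 h at 37 °C, then TCA fixation, 0.4% SRB stain and absorbance at 515 nm. GI50 taken from percent growth relative to Tz and control.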

[6] = tested on: LOX IMVI; test: Cytotoxicity against human LOXIMVI cells after 48 hrs by SRB assay; type: functional; procedure, shortened: as §2
[7] = target: Vascular endothelial growth factor receptor 1 (Homo sapiens) (UniProt P17948); test: Inhibition of human Flt1 at 0.5 uM relative to control
Chain of Vascular endothelial growth factor receptor 1 (Homo sapiens) (P17948 whole entry): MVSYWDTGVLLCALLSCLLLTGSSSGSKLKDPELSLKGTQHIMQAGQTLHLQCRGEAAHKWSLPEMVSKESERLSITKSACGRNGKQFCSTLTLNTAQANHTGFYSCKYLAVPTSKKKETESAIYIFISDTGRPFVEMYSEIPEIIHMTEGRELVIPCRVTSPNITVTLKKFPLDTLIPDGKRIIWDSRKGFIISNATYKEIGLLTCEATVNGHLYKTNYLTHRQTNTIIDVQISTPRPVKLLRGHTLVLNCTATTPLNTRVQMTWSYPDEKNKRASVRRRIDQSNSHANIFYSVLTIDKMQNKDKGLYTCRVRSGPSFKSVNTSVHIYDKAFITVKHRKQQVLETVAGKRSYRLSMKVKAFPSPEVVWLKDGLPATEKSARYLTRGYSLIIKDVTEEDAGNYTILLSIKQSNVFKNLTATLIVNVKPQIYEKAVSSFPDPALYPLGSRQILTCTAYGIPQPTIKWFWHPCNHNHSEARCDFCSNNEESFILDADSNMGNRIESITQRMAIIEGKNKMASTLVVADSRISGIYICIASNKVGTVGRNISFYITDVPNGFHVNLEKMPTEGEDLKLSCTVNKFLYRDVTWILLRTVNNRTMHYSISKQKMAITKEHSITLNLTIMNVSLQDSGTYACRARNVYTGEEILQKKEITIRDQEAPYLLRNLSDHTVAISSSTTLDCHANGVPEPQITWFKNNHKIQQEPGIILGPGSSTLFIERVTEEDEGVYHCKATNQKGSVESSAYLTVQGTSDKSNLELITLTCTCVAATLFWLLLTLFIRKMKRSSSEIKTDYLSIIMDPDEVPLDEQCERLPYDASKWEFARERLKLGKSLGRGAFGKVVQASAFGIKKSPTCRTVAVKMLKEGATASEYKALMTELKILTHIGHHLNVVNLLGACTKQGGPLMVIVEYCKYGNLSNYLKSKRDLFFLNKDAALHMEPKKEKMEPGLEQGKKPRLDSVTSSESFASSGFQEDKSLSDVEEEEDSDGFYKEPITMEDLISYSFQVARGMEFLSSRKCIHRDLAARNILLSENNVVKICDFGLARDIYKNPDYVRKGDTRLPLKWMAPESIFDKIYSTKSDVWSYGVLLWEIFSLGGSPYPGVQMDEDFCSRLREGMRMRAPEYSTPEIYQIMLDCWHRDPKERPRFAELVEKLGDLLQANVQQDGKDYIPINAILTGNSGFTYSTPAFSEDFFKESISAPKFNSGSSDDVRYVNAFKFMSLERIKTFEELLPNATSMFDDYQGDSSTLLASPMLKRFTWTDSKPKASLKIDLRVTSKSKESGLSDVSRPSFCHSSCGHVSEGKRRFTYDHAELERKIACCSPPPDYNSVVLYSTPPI

[8] = Potency index, ratio of sunitinib GI50 to test compound GI50 for human non-small cell lung cancer cells; type: functional
[9] = tested on: Leukemia cell; test: Potency index, ratio of sorafenib GI50 to test compound GI50 for human leukemia cells; type: functional
Procedure, shortened: (§4)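 GI50 is the concentration giving 50% reduction in net protein increase relative to control. Potency index is the reference-drug GI50 divided by the test-compound GI50.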

[10] = tested on: OVCAR-4; test: Cytotoxicity against human OVCAR4 cells after 48 hrs by SRB assay; type: functional; conditions: OVCAR-4, 48 h; procedure, shortened: as §2
[11] = Potency index, ratio of sorafenib GI50 to test compound GI50 for human breast cancer cells; type: functional, Breast cancer cell; procedure, shortened: as §4
[12] = target: Ephrin type-A receptor 3 (Homo sapiens) (UniProt P29320); test: Inhibition of human EPHA3 at 0.5 uM relative to control
Chain of Ephrin type-A receptor 3 (Homo sapiens) (P29320 whole entry): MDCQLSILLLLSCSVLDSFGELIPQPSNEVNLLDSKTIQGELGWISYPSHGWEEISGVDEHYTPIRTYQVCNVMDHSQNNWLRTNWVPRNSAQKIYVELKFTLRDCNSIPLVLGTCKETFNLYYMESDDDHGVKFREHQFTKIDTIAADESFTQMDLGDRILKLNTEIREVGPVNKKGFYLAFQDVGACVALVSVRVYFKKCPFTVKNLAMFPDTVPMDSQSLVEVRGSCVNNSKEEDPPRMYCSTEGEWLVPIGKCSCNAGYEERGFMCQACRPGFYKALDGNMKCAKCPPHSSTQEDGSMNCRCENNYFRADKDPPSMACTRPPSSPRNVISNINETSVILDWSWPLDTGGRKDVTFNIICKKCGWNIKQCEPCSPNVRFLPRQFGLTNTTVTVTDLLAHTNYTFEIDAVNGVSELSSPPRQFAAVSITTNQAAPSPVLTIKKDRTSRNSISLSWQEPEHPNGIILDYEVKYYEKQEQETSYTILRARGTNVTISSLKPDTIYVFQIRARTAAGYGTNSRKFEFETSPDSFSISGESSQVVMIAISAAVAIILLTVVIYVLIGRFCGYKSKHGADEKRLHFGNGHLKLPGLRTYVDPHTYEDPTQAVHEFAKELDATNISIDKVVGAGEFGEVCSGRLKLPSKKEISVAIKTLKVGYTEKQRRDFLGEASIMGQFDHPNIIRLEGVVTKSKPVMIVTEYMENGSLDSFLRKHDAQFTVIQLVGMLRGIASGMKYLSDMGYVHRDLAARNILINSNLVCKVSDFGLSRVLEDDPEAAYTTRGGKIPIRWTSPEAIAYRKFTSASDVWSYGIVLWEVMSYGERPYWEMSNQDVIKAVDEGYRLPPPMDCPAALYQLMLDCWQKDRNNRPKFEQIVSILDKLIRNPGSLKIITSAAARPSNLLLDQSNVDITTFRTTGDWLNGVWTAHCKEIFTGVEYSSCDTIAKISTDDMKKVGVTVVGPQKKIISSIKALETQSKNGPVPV

[13] = tested on: MDA-MB-468; test: Cytotoxicity against human MDA-MB-468 cells after 48 hrs by SRB assay; type: functional; conditions: MDA-MB-468, 48 h; procedure, shortened: as §2
[14] = target: STE20-like serine/threonine-protein kinase (Homo sapiens) (UniProt Q9H2G2); test: Inhibition of human SLK at 0.5 uM relative to control
[15] = tested on: U-251; test: Cytotoxicity against human U251 cells after 48 hrs by SRB assay; type: functional; conditions: U-251, 48 h; procedure, shortened: as §3
[16] = tested on: Leukemia cell; test: Potency index, ratio of sunitinib GI50 to test compound GI50 for human leukemia cells; type: functional; procedure, shortened: as §4
[17] = tested on: RXF 393; test: Cytotoxicity against human RXF393 cells after 48 hrs by SRB assay; type: functional; conditions: RXF 393, 48 h; procedure, shortened: as §2
[18] = Potency index, ratio of sunitinib GI50 to test compound GI50 for human colon cancer cells; type: functional, Colon cancer cell; procedure, shortened: as §4
[19] = tested on: Melanoma cell; test: Potency index, ratio of sunitinib GI50 to test compound GI50 for human melanoma cells; type: functional; procedure, shortened: as §4
[20] = tested on: NCI-H522; test: Cytotoxicity against human NCI-H522 cells after 48 hrs by SRB assay; type: functional; conditions: NCI-H522, 48 h; procedure, shortened: as §2
[21] = Potency index, ratio of sunitinib TGI to test compound TGI for human renal cancer cells; type: functional, Renal cancer cell
[22] = tested on: HUVEC; test: Growth inhibition of HUVEC at 10 uM after 72 hrs by CellTiter-Glo assay relative to control; type: functional; conditions: Homo sapiens, read-out: GI; procedure, shortened: as §1
[23] = Potency index, ratio of test compound LC50 to sorafenib LC50 for human renal cancer cells; type: functional, Renal cancer cell
[24] = target: TRAF2 and NCK-interacting protein kinase (Homo sapiens) (UniProt Q9UKE5); test: Inhibition of human TNIK at 0.5 uM relative to control
[25] = tested on: EKVX; test: Cytotoxicity against human EKVX cells after 48 hrs by SRB assay; type: functional; procedure, shortened: as §2
[26] = tested on: ACHN; test: Cytotoxicity against human ACHN cells after 48 hrs by SRB assay; type: functional; procedure, shortened: as §2
[27] = tested on: MDA-MB-435; test: Growth inhibition of human MDA-MB-435 cells at 10 uM after 72 hrs by CellTiter-Glo assay relative to control; type: functional; conditions: MDA-MB-435, 72 h, read-out: GI; procedure, shortened: as §1
[28] = tested on: SK-MEL-28; test: Cytotoxicity against human SK-MEL-28 cells after 48 hrs by SRB assay; type: functional; conditions: SK-MEL-28, 48 h; procedure, shortened: as §2
[29] = target: Tyrosine-protein kinase HCK (Homo sapiens) (UniProt P08631); test: Inhibition of human HCK at 0.5 uM relative to control
Chain of Tyrosine-protein kinase HCK (Homo sapiens) (P08631 2-526 limits assumed): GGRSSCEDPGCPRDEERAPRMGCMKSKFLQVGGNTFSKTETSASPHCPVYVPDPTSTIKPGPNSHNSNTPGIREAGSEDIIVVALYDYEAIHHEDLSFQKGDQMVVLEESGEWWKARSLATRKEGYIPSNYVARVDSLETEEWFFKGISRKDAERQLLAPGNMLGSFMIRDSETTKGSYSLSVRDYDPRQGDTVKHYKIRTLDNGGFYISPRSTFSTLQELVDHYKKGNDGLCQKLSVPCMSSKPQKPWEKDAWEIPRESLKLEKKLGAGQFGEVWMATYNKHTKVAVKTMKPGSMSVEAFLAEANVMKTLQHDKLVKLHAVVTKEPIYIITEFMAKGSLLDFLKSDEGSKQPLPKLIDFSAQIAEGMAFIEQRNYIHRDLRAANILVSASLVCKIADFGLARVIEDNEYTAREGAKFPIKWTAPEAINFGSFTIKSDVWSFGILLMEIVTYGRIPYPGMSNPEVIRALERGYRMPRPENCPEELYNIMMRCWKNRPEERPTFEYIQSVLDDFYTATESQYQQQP

[30] = tested on: BT-549; test: Cytotoxicity against human BT549 cells after 48 hrs by SRB assay; type: functional; conditions: BT-549, 48 h; procedure, shortened: as §2
[31] = tested on: DU-145; test: Cytotoxicity against human DU145 cells after 48 hrs by SRB assay; type: functional; conditions: DU-145, 48 h; procedure, shortened: as §2
[32] = tested on: PC-3; test: Cytotoxicity against human PC3 cells after 48 hrs by SRB assay; type: functional; conditions: PC-3, 48 h; procedure, shortened: as §2
[33] = target: Tyrosine-protein kinase ABL1 (Homo sapiens) (UniProt P00519); conditions: at 0.5 µM
Chain of Tyrosine-protein kinase ABL1 (Homo sapiens) (P00519 whole entry): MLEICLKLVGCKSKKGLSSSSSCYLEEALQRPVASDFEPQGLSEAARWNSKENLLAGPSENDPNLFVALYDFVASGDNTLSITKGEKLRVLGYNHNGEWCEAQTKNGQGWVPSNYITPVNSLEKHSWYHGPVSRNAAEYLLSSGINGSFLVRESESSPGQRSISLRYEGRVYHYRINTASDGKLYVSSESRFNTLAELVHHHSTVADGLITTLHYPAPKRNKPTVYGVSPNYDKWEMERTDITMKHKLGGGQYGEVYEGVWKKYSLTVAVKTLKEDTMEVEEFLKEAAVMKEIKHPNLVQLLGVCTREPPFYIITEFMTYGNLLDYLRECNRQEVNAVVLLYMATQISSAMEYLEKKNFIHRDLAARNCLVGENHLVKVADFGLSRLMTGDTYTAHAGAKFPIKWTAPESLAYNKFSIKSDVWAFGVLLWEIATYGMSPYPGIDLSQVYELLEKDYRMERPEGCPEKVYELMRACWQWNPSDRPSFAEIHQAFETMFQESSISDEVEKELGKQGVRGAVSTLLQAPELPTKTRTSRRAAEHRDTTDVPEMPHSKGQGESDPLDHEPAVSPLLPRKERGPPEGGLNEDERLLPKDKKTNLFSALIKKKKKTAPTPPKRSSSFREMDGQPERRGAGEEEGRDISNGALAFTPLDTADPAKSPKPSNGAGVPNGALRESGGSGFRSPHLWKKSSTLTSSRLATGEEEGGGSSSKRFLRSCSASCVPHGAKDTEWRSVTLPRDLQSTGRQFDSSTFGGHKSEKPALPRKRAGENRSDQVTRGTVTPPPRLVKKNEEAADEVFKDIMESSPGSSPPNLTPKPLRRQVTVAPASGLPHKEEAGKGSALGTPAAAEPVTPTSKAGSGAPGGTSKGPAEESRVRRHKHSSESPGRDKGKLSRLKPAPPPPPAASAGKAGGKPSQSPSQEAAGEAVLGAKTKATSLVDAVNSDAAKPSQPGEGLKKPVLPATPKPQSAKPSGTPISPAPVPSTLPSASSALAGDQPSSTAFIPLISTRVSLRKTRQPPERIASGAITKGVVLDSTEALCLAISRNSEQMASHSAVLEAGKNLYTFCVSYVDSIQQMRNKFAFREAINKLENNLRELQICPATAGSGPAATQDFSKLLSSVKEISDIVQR

[34] = target: Fibroblast growth factor receptor 4 (Homo sapiens) (UniProt P22455); test: Inhibition of human FGFR4 at 0.5 uM relative to control
Chain of Fibroblast growth factor receptor 4 (Homo sapiens) (P22455 22-802 limits assumed): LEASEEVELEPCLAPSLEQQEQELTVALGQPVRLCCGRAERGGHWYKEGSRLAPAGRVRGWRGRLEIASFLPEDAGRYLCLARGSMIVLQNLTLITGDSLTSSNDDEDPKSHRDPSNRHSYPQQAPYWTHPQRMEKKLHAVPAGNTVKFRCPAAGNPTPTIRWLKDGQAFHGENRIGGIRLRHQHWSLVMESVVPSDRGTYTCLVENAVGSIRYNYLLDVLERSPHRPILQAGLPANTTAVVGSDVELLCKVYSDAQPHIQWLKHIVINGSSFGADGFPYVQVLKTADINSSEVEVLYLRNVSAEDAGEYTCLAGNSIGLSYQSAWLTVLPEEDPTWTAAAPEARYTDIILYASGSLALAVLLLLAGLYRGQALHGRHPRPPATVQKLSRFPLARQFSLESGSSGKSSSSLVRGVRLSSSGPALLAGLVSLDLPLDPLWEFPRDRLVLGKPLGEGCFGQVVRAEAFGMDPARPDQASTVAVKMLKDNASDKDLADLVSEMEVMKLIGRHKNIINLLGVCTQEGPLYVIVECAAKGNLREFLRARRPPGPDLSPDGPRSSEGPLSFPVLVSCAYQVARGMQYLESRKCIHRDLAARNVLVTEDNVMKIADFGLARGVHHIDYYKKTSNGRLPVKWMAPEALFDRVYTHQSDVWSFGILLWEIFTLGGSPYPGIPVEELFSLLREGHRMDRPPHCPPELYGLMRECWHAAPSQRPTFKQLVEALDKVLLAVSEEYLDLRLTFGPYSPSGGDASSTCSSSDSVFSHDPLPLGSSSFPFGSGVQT

[35] = read-out: LC50 (the source's name)

COc1cc2ncnc(Oc3ccc(NC(=O)Nc4ccc(CN5CCOCC5)c(C(F)(F)F)c4)c4ccccc34)c2cc1OC
IC50 [1]: 2.36 µM | inhibition [2]: Active | GI50 [3]: 1.17 µM | TGI [3]: 40.7 µM | CC50 [3, 35]: > 100 µM | GI50 [4]: 0.69 µM | TGI [4]: 5.37 µM | CC50 [4, 35]: > 100 µM | GI50 [5]: 0.6 µM | TGI [5]: 3.47 µM | CC50 [5, 35]: 18.6 µM | GI50 [6]: 1.1 µM | TGI [6]: 2.82 µM | CC50 [6, 35]: 7.24 µM | inhibition [7]: Active | RatioGI50 [8]: 5 - 7.7 | RatioGI50 [9]: 3.9 - 9.5 | GI50 [10]: 0.12 µM | TGI [10]: 10.5 µM | CC50 [10, 35]: 35.5 µM | RatioGI50 [11]: 3.9 - 9.5 | inhibition [12]: Active | GI50 [13]: 0.23 µM | TGI [13]: 2.82 µM | CC50 [13, 35]: 72.4 µM | inhibition [14]: Active | GI50 [15]: 1.05 µM | TGI [15]: 3.98 µM | CC50 [15, 35]: 27.5 µM | RatioGI50 [16]: 5 - 7.7 | GI50 [17]: 1.05 µM | TGI [17]: 7.08 µM | CC50 [17, 35]: 29.5 µM | RatioGI50 [18]: 1.1 - 3.7 | RatioGI50 [19]: 1.1 - 3.7 | GI50 [20]: 0.31 µM | TGI [20]: 3.8 µM | CC50 [20, 35]: > 100 µM | Ratio [21]: 3.2 | inhibition of growth at 10 µM [22]: 97.1% | RatioLC50 [23]: 2 | inhibition [24]: Active | GI50 [25]: 0.45 µM | TGI [25]: 6.46 µM | CC50 [25, 35]: 67.6 µM | GI50 [26]: 0.32 µM | TGI [26]: 1.62 µM | CC50 [26, 35]: 14.1 µM | inhibition of growth at 10 µM [27]: 98.4% | GI50 [28]: 0.89 µM | TGI [28]: 4.79 µM | CC50 [28, 35]: 42.7 µM | inhibition [29]: Active | GI50 [30]: 1.15 µM | TGI [30]: 7.41 µM | CC50 [30, 35]: 34.7 µM | GI50 [31]: 1.55 µM | TGI [31]: 13.2 µM | CC50 [31, 35]: 44.7 µM | GI50 [32]: 1.78 µM | TGI [32]: 12.6 µM | CC50 [32, 35]: > 100 µM | inhibition [33]: Active | inhibition [34]: > 96%
